Some results are limits rather than exact numbers.

Chain of human DAT (Q01959 whole entry): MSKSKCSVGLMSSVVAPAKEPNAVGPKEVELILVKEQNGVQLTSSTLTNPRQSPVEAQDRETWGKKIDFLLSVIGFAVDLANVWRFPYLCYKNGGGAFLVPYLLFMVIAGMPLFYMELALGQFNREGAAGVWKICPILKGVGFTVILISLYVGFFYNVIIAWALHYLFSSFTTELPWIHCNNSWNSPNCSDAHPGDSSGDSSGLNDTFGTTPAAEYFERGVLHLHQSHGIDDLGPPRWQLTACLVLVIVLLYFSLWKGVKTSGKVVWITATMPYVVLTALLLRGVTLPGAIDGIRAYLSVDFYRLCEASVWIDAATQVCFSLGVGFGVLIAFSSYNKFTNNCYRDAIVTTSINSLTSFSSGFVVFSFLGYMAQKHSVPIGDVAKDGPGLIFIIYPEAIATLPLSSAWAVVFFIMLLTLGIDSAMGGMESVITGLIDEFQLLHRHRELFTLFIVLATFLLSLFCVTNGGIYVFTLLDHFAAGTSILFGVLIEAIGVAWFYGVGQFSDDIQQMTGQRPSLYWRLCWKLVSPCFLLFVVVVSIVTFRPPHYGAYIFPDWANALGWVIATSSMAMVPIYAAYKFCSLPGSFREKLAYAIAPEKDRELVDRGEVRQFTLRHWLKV
Chain of α4β2-nAChR (P43681 29-627 limits assumed): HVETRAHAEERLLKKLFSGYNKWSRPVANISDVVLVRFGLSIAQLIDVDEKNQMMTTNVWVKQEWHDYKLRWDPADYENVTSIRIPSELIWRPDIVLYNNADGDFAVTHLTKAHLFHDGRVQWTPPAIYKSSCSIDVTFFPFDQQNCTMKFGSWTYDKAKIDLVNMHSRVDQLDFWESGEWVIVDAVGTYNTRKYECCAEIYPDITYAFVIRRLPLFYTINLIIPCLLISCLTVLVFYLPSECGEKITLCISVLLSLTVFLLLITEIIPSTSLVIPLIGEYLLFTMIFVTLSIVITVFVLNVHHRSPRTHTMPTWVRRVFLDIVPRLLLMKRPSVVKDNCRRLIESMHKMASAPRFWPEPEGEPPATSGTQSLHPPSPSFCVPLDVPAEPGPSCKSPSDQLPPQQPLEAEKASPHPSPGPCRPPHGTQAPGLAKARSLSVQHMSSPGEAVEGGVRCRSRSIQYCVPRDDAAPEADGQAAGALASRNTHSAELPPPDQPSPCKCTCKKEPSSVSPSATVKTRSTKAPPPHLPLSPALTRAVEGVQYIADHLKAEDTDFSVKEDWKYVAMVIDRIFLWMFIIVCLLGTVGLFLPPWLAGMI
Chain of α4β2-nAChR (P17787 26-502): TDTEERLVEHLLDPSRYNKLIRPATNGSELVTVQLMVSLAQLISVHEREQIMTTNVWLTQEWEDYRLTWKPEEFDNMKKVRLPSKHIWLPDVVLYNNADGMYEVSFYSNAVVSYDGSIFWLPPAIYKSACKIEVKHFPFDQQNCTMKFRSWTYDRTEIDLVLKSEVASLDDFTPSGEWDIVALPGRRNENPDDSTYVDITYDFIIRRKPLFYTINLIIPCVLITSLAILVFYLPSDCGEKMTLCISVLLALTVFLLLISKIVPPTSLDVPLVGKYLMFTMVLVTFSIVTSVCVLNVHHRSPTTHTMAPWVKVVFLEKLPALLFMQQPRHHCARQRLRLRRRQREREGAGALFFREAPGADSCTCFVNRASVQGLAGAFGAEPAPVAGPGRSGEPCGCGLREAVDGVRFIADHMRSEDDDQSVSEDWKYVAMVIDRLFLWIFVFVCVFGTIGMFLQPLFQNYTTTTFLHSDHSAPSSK
Chain of α4β4-nAChR (P43681 29-627 limits assumed): as the sequence (P43681 29-627 limits assumed) above
Chain of α4β4-nAChR (P30926 22-498): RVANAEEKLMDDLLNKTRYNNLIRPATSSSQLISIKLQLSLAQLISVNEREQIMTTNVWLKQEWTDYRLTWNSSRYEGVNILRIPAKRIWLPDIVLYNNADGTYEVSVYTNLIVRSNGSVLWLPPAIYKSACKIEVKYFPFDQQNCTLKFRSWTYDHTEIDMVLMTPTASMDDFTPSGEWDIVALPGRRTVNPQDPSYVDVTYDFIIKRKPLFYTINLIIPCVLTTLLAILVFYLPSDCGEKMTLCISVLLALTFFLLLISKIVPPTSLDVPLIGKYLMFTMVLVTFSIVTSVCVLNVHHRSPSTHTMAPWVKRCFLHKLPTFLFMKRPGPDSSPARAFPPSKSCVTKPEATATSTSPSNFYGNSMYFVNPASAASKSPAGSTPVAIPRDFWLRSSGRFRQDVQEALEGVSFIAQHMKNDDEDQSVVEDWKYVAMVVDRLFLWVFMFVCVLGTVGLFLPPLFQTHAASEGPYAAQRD

The first assay concerns the target α4β4-nAChR (Homo sapiens, UniProt P30926+P43681). In words: 86Rb+ efflux assay of nAChR function. Format: cell-based.
Conditions: not given
For `CCN1[C@@H](C)[C@H](c2cccc(Cl)c2)OCC1(C)C` [(S,S)-5e, (S,S)-2-(3'-Chlorophenyl)-4-ethyl-3,5,5-trimethylmorpholine], the concentration for half-maximal inhibition (IC50) was determined as 6.4 µM.
The same measure, in the same setting: the same measure for `CCCN1[C@@H](C)[C@H](c2cccc(Cl)c2)OCC1(C)C` [(S,S)-5f, (S,S)-2-(3'-Chlorophenyl)-3,5,5-trimethyl-4-propylmorpholine]: 5.8 µM; for `CC[C@@H]1NC(C)(C)CO[C@H]1c1cccc(Cl)c1` [(S,S)-5g, (S,S)-2-(3'-Chlorophenyl)-3-ethyl-5,5-dimethylmorpholine]: 15 µM.

A further assay has as its target α1*-nAChR (muscle-type α1β1γδ-nAChR) (Homo sapiens, UniProt P02708+P07510+P11230+Q07001). In words: 86Rb+ efflux assay of nAChR function.
Conditions: not given
The format is cell-based.
`CCN1[C@@H](C)[C@H](c2cccc(Cl)c2)OCC1(C)C` [(S,S)-5e, (S,S)-2-(3'-Chlorophenyl)-4-ethyl-3,5,5-trimethylmorpholine] registered an IC50 of 14 µM. This counts as double-digit micromolar.
Still for that read-out and setting: the same measure for `CCCN1[C@@H](C)[C@H](c2cccc(Cl)c2)OCC1(C)C` [(S,S)-5f, (S,S)-2-(3'-Chlorophenyl)-3,5,5-trimethyl-4-propylmorpholine]: 5.5 µM.
In the case of `CC[C@@H]1NC(C)(C)CO[C@H]1c1cccc(Cl)c1` [(S,S)-5g, (S,S)-2-(3'-Chlorophenyl)-3-ethyl-5,5-dimethylmorpholine], the IC50 stood at 13 µM.

The next assay deals with nicotine-induced antinociception (tail-flick). In words: Blockade of nicotine-induced antinociception, tail-flick test. Format: in vivo, mice. The following applies: Mus musculus, read-out: AD50 Tail-flick. The essentials: (§1)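 Male ICR mice (20–25 g) were given the test compound to block the acute effects of nicotine. Dose-response curves used at least four doses of test compound, with at least eight mice per dose group. Results are AD50 (mg/kg) with confidence limits, or % effect at the highest dose tested.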
With `CCN1[C@@H](C)[C@H](c2cccc(Cl)c2)OCC1(C)C` [(S,S)-5e, (S,S)-2-(3'-Chlorophenyl)-4-ethyl-3,5,5-trimethylmorpholine], the ED50 is 0.029 mg/kg.
The same measure, in the same setting: under `CCCN1[C@@H](C)[C@H](c2cccc(Cl)c2)OCC1(C)C` [(S,S)-5f, (S,S)-2-(3'-Chlorophenyl)-3,5,5-trimethyl-4-propylmorpholine] stands 0.056 mg/kg.
On the same count and under the same terms, under `CC[C@@H]1NC(C)(C)CO[C@H]1c1cccc(Cl)c1` [(S,S)-5g, (S,S)-2-(3'-Chlorophenyl)-3-ethyl-5,5-dimethylmorpholine] stands 0.018 mg/kg.

Staying with this assay, now noted: mice, antagonism of acute nicotine; parentheses: confidence limits.
As for `CC[C@@H]1NC(C)(C)CO[C@H]1c1cccc(Cl)c1` [(S,S)-5g, (S,S)-2-(3'-Chlorophenyl)-3-ethyl-5,5-dimethylmorpholine], the “AD50 Tail-flick” value is 0.018 (0.009–0.03) mg/kg.

A further assay has as its system nicotine-induced hypothermia. As to the kind of experiment: Blockade of nicotine-induced hypothermia. The format is in vivo, mice. The note with it: Mus musculus, read-out: AD50 Hypothermia. The essentials: as §1
As for `CCN1[C@@H](C)[C@H](c2cccc(Cl)c2)OCC1(C)C` [(S,S)-5e, (S,S)-2-(3'-Chlorophenyl)-4-ethyl-3,5,5-trimethylmorpholine], the ED50 was over 20 mg/kg.
`CCCN1[C@@H](C)[C@H](c2cccc(Cl)c2)OCC1(C)C` [(S,S)-5f, (S,S)-2-(3'-Chlorophenyl)-3,5,5-trimethyl-4-propylmorpholine]: the ED50 was over 20 mg/kg.
Turning to `CC[C@@H]1NC(C)(C)CO[C@H]1c1cccc(Cl)c1` [(S,S)-5g, (S,S)-2-(3'-Chlorophenyl)-3-ethyl-5,5-dimethylmorpholine], the ED50 turned out to be 2.5 mg/kg.

A further assay has as its system nicotine-induced CPP. As to the kind of experiment: Blockade of nicotine-induced conditioned place preference. The format is in vivo, mice. The note with it: mice, blockade of nicotine-induced CPP.
For `CCN1[C@@H](C)[C@H](c2cccc(Cl)c2)OCC1(C)C` [(S,S)-5e, (S,S)-2-(3'-Chlorophenyl)-4-ethyl-3,5,5-trimethylmorpholine], the “AD50 CPP” value worked out at 0.025 mg/kg.
Consider `CCCN1[C@@H](C)[C@H](c2cccc(Cl)c2)OCC1(C)C` [(S,S)-5f, (S,S)-2-(3'-Chlorophenyl)-3,5,5-trimethyl-4-propylmorpholine], for which the “AD50 CPP” value amounted to 0.03 mg/kg.

Still in this assay, the particulars now being: relative to (S,S)-4a.
With `CCN1[C@@H](C)[C@H](c2cccc(Cl)c2)OCC1(C)C` [(S,S)-5e, (S,S)-2-(3'-Chlorophenyl)-4-ethyl-3,5,5-trimethylmorpholine], the “More potent in blocking nicotine-induced CPP” value is recorded as 4 fold.

In a further assay the test system is nicotine-induced locomotor depression. As to the kind of experiment: Blockade of nicotine-induced locomotor depression. The note with it: Mus musculus, read-out: AD50 Locomotion. Format: in vivo, mice. The essentials:
as §1
Consider `CCN1[C@@H](C)[C@H](c2cccc(Cl)c2)OCC1(C)C` [(S,S)-5e, (S,S)-2-(3'-Chlorophenyl)-4-ethyl-3,5,5-trimethylmorpholine], for which the ED50 was over 20 mg/kg.
Same read-out and setting: the same measure for `CCCN1[C@@H](C)[C@H](c2cccc(Cl)c2)OCC1(C)C` [(S,S)-5f, (S,S)-2-(3'-Chlorophenyl)-3,5,5-trimethyl-4-propylmorpholine]: over 20 mg/kg; for `CC[C@@H]1NC(C)(C)CO[C@H]1c1cccc(Cl)c1` [(S,S)-5g, (S,S)-2-(3'-Chlorophenyl)-3-ethyl-5,5-dimethylmorpholine]: 2.7 mg/kg.

In the next assay the target is human NET (Homo sapiens, UniProt P23975). In words: [3H]NE uptake inhibition, HEK-293 cells expressing human NET. Format: cell-based.
Chain of human NET (P23975 whole entry): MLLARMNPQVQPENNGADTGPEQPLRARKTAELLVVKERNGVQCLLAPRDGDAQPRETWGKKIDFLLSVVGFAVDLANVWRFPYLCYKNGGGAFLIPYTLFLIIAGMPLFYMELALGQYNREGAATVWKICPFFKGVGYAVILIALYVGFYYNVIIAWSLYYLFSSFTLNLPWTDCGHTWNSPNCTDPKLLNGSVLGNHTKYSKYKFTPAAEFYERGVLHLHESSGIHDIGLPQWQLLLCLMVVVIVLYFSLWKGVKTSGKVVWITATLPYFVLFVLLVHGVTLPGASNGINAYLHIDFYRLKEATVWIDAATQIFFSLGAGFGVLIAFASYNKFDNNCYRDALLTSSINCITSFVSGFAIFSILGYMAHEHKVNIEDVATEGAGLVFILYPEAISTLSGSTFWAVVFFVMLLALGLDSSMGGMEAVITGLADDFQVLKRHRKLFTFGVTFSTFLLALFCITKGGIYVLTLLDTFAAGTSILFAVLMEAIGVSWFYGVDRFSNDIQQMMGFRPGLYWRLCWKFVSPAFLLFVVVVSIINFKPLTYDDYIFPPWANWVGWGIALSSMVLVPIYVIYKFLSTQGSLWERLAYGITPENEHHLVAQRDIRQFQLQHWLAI
Conditions: not given
Turning to `CCN1[C@@H](C)[C@H](c2cccc(Cl)c2)OCC1(C)C` [(S,S)-5e, (S,S)-2-(3'-Chlorophenyl)-4-ethyl-3,5,5-trimethylmorpholine], inhibition was half-maximal at 0.024 ± 0.008 µM (IC50).
Regarding `CCCN1[C@@H](C)[C@H](c2cccc(Cl)c2)OCC1(C)C` [(S,S)-5f, (S,S)-2-(3'-Chlorophenyl)-3,5,5-trimethyl-4-propylmorpholine], the IC50 worked out at 0.013 ± 0.0036 µM.
Regarding `CC[C@@H]1NC(C)(C)CO[C@H]1c1cccc(Cl)c1` [(S,S)-5g, (S,S)-2-(3'-Chlorophenyl)-3-ethyl-5,5-dimethylmorpholine], half-maximal inhibition (IC50) required 0.019 ± 0.003 µM.

For the next assay, the target named is α3β4*-nAChR (Homo sapiens, UniProt P30926+P32297). In words: 86Rb+ efflux assay of nAChR function. The format is cell-based.
Chain of α3β4*-nAChR (P32297 32-505): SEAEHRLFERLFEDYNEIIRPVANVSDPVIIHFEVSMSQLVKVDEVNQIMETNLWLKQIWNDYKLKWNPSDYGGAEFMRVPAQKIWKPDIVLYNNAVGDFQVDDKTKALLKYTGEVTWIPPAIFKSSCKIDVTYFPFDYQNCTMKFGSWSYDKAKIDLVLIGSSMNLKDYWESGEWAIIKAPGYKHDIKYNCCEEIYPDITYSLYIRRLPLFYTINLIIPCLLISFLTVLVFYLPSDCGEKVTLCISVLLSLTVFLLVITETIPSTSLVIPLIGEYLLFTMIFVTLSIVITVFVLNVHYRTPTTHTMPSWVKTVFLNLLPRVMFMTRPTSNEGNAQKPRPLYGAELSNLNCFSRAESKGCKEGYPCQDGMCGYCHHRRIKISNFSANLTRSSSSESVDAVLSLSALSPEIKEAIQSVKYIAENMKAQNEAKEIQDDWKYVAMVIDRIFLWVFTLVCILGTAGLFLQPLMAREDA
Chain of α3β4*-nAChR (P30926 22-498): as the sequence (P30926 22-498) above
Conditions: not given
With `CCN1[C@@H](C)[C@H](c2cccc(Cl)c2)OCC1(C)C` [(S,S)-5e, (S,S)-2-(3'-Chlorophenyl)-4-ethyl-3,5,5-trimethylmorpholine], the half-inhibitory concentration (IC50) was 0.79 µM.
Same read-out and setting: under `CCCN1[C@@H](C)[C@H](c2cccc(Cl)c2)OCC1(C)C` [(S,S)-5f, (S,S)-2-(3'-Chlorophenyl)-3,5,5-trimethyl-4-propylmorpholine] stands 0.98 µM; under `CC[C@@H]1NC(C)(C)CO[C@H]1c1cccc(Cl)c1` [(S,S)-5g, (S,S)-2-(3'-Chlorophenyl)-3-ethyl-5,5-dimethylmorpholine], 5.6 µM.

Another assay has as its target human DAT (Homo sapiens, UniProt Q01959). In words: [3H]DA uptake inhibition, HEK-293 cells expressing human DAT. The format is cell-based.
Conditions: not given
In turn, `CCN1[C@@H](C)[C@H](c2cccc(Cl)c2)OCC1(C)C` [(S,S)-5e, (S,S)-2-(3'-Chlorophenyl)-4-ethyl-3,5,5-trimethylmorpholine] came in with a half-maximal inhibitory concentration (IC50) of 0.044 ± 0.009 µM.
The same measure, in the same setting: the same measure for `CCCN1[C@@H](C)[C@H](c2cccc(Cl)c2)OCC1(C)C` [(S,S)-5f, (S,S)-2-(3'-Chlorophenyl)-3,5,5-trimethyl-4-propylmorpholine]: 0.061 ± 0.02 µM; for `CC[C@@H]1NC(C)(C)CO[C@H]1c1cccc(Cl)c1` [(S,S)-5g, (S,S)-2-(3'-Chlorophenyl)-3-ethyl-5,5-dimethylmorpholine]: 0.023 ± 0.005 µM.

A further assay has as its system nicotine-induced antinociception (hot-plate). As to the kind of experiment: Blockade of nicotine-induced antinociception, hot-plate test. Format: in vivo, mice. The following applies: Mus musculus, read-out: AD50 Hot-plate. The essentials:
as §1
In the case of `CCN1[C@@H](C)[C@H](c2cccc(Cl)c2)OCC1(C)C` [(S,S)-5e, (S,S)-2-(3'-Chlorophenyl)-4-ethyl-3,5,5-trimethylmorpholine], the ED50 was over 20 mg/kg.
Regarding `CCCN1[C@@H](C)[C@H](c2cccc(Cl)c2)OCC1(C)C` [(S,S)-5f, (S,S)-2-(3'-Chlorophenyl)-3,5,5-trimethyl-4-propylmorpholine], the ED50 was over 20 mg/kg.
The same measure, in the same setting: under `CC[C@@H]1NC(C)(C)CO[C@H]1c1cccc(Cl)c1` [(S,S)-5g, (S,S)-2-(3'-Chlorophenyl)-3-ethyl-5,5-dimethylmorpholine] stands 9.6 mg/kg.

Another assay addresses α4β2-nAChR (Homo sapiens, UniProt P17787+P43681). As to the kind of experiment: 86Rb+ efflux assay of nAChR function. The format is cell-based.
Conditions: not given
Compound `CCN1[C@@H](C)[C@H](c2cccc(Cl)c2)OCC1(C)C` [(S,S)-5e, (S,S)-2-(3'-Chlorophenyl)-4-ethyl-3,5,5-trimethylmorpholine] yielded a half-maximal inhibitory concentration (IC50) of 7.2 µM.
Still for that read-out and setting: under `CCCN1[C@@H](C)[C@H](c2cccc(Cl)c2)OCC1(C)C` [(S,S)-5f, (S,S)-2-(3'-Chlorophenyl)-3,5,5-trimethyl-4-propylmorpholine] stands 12 µM.
On to `CC[C@@H]1NC(C)(C)CO[C@H]1c1cccc(Cl)c1` [(S,S)-5g, (S,S)-2-(3'-Chlorophenyl)-3-ethyl-5,5-dimethylmorpholine], for which the IC50 turned out to be 14 µM.

(Values after publication PMC3048909 (Journal of medicinal chemistry, 2011).)
